The target in assay [1] is T1, Serine/threonine-protein kinase ATR (Homo sapiens, UniProt Q13535). The assay can be described thus: Inhibition of full length recombinant ATR after 24 hrs by radiometric phosphate incorporation assay. The method, boiled down:
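Radiometric [γ-33P]ATP incorporation into target peptide. Full-length ATR and ATM were made in-house; DNA-PK was purchased. Kinase, buffer and peptide were premixed, then compound was added in DMSO (7% final DMSO). Reactions started with ATP at 25 °C and were stopped with phosphoric acid (100 mM final) plus ATP (0.66 μM final). Peptide was captured on phosphocellulose, washed, and scintillation-counted.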

Assay [2] has as its target Serine-protein kinase ATM (Homo sapiens, UniProt Q13315). Description: Inhibition of full length recombinant ATM after 24 hrs by radiometric phosphate incorporation assay.
Assay [3] has as its target DNA-dependent protein kinase catalytic subunit (Homo sapiens, UniProt P78527). The assay can be described thus: Inhibition of DNAPK after 2 hrs by radiometric phosphate incorporation assay.
The target in the next assay is Cytochrome P450 3A4 (Homo sapiens, UniProt P08684). Description: Inhibition of CYP3A4. The assay is classed as ADME.
The target in assay [4] is T1, Serine/threonine-protein kinase ATR. The assay can be described thus: Inhibition of ATR in human HT-29 cells assessed as hydroxyurea-induced phosphorylation of H2AX by immunofluorescence microscopy. In kind it is cell-based.
In assay [5] the target is Serine/threonine-protein kinase mTOR (Homo sapiens, UniProt P42345). Description: Inhibition of mTOR by radiometric phosphate incorporation assay.

SMILES strings stand for the structures.

T1 sequence (Q13535 whole entry): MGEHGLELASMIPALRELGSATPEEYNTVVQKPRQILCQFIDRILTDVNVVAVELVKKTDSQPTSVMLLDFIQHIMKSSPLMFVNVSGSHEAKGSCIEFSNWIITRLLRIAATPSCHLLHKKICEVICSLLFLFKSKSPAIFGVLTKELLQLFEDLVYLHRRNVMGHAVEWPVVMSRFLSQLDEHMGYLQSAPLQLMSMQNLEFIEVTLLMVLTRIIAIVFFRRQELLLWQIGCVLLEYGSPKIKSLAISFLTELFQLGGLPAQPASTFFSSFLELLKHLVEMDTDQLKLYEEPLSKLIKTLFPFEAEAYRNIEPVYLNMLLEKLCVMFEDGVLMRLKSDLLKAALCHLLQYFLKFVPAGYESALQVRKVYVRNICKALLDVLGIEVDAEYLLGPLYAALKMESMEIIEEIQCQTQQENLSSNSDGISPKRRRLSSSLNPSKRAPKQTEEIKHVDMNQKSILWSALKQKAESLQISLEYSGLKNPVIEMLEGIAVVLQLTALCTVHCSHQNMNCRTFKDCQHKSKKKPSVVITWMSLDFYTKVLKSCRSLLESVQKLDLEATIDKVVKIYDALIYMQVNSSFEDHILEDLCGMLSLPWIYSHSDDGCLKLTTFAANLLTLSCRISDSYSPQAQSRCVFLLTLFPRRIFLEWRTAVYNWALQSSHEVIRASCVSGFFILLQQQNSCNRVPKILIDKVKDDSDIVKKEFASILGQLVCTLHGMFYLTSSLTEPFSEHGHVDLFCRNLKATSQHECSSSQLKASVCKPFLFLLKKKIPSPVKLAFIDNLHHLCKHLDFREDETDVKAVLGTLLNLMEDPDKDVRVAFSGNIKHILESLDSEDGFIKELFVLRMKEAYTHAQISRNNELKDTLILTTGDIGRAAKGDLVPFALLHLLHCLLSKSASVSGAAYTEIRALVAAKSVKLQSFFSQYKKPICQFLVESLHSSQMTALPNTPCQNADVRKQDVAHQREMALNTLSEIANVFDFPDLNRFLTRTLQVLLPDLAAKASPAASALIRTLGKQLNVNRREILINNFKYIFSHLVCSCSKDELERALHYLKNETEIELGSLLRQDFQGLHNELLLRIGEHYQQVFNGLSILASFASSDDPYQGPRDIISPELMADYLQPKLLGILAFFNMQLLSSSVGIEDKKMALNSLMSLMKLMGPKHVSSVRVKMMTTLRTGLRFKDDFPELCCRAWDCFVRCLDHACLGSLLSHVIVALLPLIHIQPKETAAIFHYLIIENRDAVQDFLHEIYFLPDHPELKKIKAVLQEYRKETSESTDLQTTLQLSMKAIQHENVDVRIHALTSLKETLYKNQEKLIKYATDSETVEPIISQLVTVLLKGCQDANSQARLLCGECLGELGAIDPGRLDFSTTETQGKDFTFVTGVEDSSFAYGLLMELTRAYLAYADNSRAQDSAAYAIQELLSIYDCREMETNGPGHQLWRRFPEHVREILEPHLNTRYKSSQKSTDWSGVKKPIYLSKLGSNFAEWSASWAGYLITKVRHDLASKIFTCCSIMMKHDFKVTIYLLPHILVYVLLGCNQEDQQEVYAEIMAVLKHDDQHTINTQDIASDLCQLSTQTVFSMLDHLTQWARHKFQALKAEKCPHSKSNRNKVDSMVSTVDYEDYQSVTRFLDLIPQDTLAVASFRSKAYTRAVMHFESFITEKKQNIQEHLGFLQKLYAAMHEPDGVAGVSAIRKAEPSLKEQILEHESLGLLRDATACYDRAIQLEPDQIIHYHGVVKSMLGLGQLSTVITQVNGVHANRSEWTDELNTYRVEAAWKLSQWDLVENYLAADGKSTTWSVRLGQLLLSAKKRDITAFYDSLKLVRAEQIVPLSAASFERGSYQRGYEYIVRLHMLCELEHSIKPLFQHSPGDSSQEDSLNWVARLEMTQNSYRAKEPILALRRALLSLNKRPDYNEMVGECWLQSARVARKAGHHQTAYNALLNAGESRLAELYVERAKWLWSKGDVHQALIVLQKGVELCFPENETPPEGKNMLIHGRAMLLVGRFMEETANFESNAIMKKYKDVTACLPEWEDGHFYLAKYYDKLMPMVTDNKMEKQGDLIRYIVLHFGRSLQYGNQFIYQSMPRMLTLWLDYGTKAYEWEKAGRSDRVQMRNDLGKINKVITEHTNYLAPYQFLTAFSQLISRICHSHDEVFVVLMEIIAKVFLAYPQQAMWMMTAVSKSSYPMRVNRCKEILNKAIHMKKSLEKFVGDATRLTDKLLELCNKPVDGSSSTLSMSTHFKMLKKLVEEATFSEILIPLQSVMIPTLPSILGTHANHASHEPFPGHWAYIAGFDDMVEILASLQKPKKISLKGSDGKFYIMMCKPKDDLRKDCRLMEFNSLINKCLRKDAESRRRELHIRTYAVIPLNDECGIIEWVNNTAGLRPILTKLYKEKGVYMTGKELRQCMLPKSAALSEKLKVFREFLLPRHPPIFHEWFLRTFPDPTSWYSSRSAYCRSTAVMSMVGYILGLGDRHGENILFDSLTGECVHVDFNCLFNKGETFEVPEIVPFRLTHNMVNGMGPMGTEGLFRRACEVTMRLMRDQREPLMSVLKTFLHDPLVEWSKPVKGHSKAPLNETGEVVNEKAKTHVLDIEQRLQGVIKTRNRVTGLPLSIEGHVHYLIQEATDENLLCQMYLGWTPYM
Cytochrome P450 3A4, sequence (P08684 whole entry): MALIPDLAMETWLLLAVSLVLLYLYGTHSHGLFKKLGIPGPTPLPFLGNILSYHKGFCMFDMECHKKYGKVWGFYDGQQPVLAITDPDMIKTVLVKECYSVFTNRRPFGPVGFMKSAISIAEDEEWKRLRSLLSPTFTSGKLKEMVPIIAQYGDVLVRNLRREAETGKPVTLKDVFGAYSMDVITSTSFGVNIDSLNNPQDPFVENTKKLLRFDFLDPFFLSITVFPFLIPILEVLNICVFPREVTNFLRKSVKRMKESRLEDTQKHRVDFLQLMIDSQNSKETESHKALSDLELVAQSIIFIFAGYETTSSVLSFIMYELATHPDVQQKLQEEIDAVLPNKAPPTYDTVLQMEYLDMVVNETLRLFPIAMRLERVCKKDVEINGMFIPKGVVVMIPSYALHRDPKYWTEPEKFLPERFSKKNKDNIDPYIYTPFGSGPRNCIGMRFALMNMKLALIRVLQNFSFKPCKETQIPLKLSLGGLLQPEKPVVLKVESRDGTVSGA

The term IC50 denotes the concentration that inhibits the measured activity by half. `O=c1cc(N2CCOCC2)oc2c1ccc1ccccc12`: the IC50 in assay [1] and in assay [2] was above 100 µM each time.

As for `Nc1ncc(-c2cccnc2)nc1C(=O)Nc1ccccc1`, the IC50 in assay [3] was above 8 µM; in assay [1], 0.18 µM; at Cytochrome P450 3A4 it was 2 µM; in assay [2] it was above 8 µM.

Take `Nc1ncc(-c2ccccc2)nc1C(=O)Nc1ccccc1`: the IC50 is above 2.5 µM in assay [4]; above 8 µM in assay [3]; 0.62 µM in assay [1]; above 100 µM against Cytochrome P450 3A4; above 8 µM in assay [2].

Regarding `Nc1nccnc1C(=O)Nc1ccccc1`, the figures for the IC50 in assay [3], in assay [1] and in assay [2] were above 8 µM, 7.1 µM and above 8 µM, respectively.

For the compound `Nc1ncc(Br)nc1C(=O)Nc1ccccc1`, the IC50 in assay [3] was above 8 µM; in assay [1] it was 5.2 µM; in assay [2], above 8 µM.

With `Nc1ncc(C2CCCCC2)nc1C(=O)Nc1ccccc1`, the IC50 in assay [3] is above 8 µM; in assay [1], 3 µM; in assay [2], above 8 µM.

With `Nc1ncc(C2=CCCCC2)nc1C(=O)Nc1ccccc1`, the IC50 in assay [3] was above 8 µM; in assay [1] it was 2.1 µM; in assay [2], above 8 µM.

`Nc1ncc(-c2ccncc2)nc1C(=O)Nc1ccccc1`: the IC50 is 5 µM in assay [3], 0.64 µM in assay [1] and above 8 µM in assay [2].

Consider `N#Cc1ccccc1-c1cnc(N)c(C(=O)Nc2ccccc2)n1`, for which the IC50 in assay [3] was found to be 0.72 µM; in assay [1], 0.024 µM; in assay [2], 0.32 µM.

Take `C[S+]([O-])c1ccccc1-c1cnc(N)c(C(=O)Nc2ccccc2)n1` (centres undefined): the IC50 turned out to be 2 µM in assay [3], 0.13 µM in assay [1] and 3 µM in assay [2].

As for `CS(=O)(=O)c1ccccc1-c1cnc(N)c(C(=O)Nc2ccccc2)n1`, the IC50 in assay [3] was above 8 µM; in assay [1], 1.3 µM; in assay [2], above 8 µM.

With `Nc1ncc(-c2ccccc2O)nc1C(=O)Nc1ccccc1`, the values for the IC50 in assay [3], in assay [1] and in assay [2] were above 8 µM, 2.4 µM and above 8 µM, respectively.

With `COc1ccccc1-c1cnc(N)c(C(=O)Nc2ccccc2)n1`, the IC50 is above 8 µM in assay [3], 0.74 µM in assay [1] and above 8 µM in assay [2].

In the case of `Nc1ncc(-c2ccccc2Cl)nc1C(=O)Nc1ccccc1`, the results for the IC50 in assay [3], in assay [1] and in assay [2] were 3.8 µM, 0.7 µM and above 8 µM, respectively.

Consider `Cc1ccccc1-c1cnc(N)c(C(=O)Nc2ccccc2)n1`, for which the values for the IC50 in assay [3], in assay [1] and in assay [2] were 1.4 µM, 1.4 µM and above 8 µM, respectively.

For `N#Cc1cccc(-c2cnc(N)c(C(=O)Nc3ccccc3)n2)c1`, the IC50 in assay [3] was 2.2 µM; in assay [1] it was 0.4 µM; in assay [2] it was above 8 µM.

On to `CS(=O)(=O)c1cccc(-c2cnc(N)c(C(=O)Nc3ccccc3)n2)c1`, for which the IC50 in assay [3] came to 0.74 µM; in assay [1], 0.34 µM; in assay [2], 6.6 µM.

With `Nc1ncc(-c2cccc(O)c2)nc1C(=O)Nc1ccccc1`, the IC50 was 2.2 µM in assay [3], 0.54 µM in assay [1] and above 8 µM in assay [2].

As to `COc1cccc(-c2cnc(N)c(C(=O)Nc3ccccc3)n2)c1`, the IC50 is 4.2 µM in assay [3], 2.2 µM in assay [1] and above 8 µM in assay [2].

Take `Nc1ncc(-c2cccc(Cl)c2)nc1C(=O)Nc1ccccc1`: the IC50 in assay [3] was above 8 µM; in assay [1], 1.6 µM; in assay [2] it was above 8 µM.

`Cc1cccc(-c2cnc(N)c(C(=O)Nc3ccccc3)n2)c1`: the IC50 was above 8 µM in assay [3], 0.56 µM in assay [1] and above 8 µM in assay [2].

Regarding `N#Cc1ccc(-c2cnc(N)c(C(=O)Nc3ccccc3)n2)cc1`, the IC50 in assay [3] is above 8 µM; in assay [1] it was 0.18 µM; in assay [2], above 8 µM.

As for `CS(=O)(=O)c1ccc(-c2cnc(N)c(C(=O)Nc3ccccc3)n2)cc1`, the IC50 in assay [3] was 4.4 µM; in assay [1], 0.026 µM; in assay [2] it was above 8 µM.

Take `Nc1ncc(-c2ccc(O)cc2)nc1C(=O)Nc1ccccc1`: the concentration for half-maximal inhibition (IC50) is 1.8 µM in assay [3], 0.32 µM in assay [1] and 5.8 µM in assay [2].

Consider `COc1ccc(-c2cnc(N)c(C(=O)Nc3ccccc3)n2)cc1`, for which the IC50 in assay [3] was 6.6 µM; in assay [1], 1.5 µM; in assay [2] it was above 8 µM.

Regarding `Nc1ncc(-c2ccc(Cl)cc2)nc1C(=O)Nc1ccccc1`, the IC50 is above 8 µM in assay [3], 2.4 µM in assay [1] and above 8 µM in assay [2].

As to `Cc1ccc(-c2cnc(N)c(C(=O)Nc3ccccc3)n2)cc1`, the IC50 in assay [3] is above 8 µM; in assay [1] it was 1.7 µM; in assay [2], above 8 µM.

Regarding `NC(=O)c1ccc(-c2cnc(N)c(C(=O)Nc3ccccc3)n2)cc1`, the IC50 in assay [3] came out at 1.2 µM; in assay [1], 0.11 µM; in assay [2], 2.9 µM.

In the case of `CNC(=O)c1ccc(-c2cnc(N)c(C(=O)Nc3ccccc3)n2)cc1`, the IC50 in assay [3] was determined as 7 µM; in assay [1], 0.18 µM; in assay [2], 2.6 µM.

As to `Nc1ncc(-c2ccc(C(=O)N3CCC3)cc2)nc1C(=O)Nc1ccccc1`, the IC50 is 1 µM in assay [4], above 8 µM in assay [3], 0.1 µM in assay [1] and above 8 µM in assay [2].

Turning to `CN(C)C(=O)c1ccc(-c2cnc(N)c(C(=O)Nc3ccccc3)n2)cc1`, the IC50 is 2 µM in assay [4], above 8 µM in assay [3], 0.054 µM in assay [1] and above 8 µM in assay [2].

With `Nc1ncc(-c2ccc(C(=O)N3CCCC3)cc2)nc1C(=O)Nc1ccccc1`, the IC50 in assay [4] was 1.4 µM; in assay [3] it was 2.8 µM; in assay [1], 0.054 µM; in assay [2] it was above 8 µM.

With `Nc1ncc(-c2ccc(C(=O)N3CCCCC3)cc2)nc1C(=O)Nc1ccccc1`, the IC50 in assay [4] was 6.5 µM; in assay [3] it was above 8 µM; in assay [1], 0.026 µM; in assay [2], above 8 µM.

On to `CN(C)C(=O)c1ccc(-c2cnc(N)c(C(=O)Nc3ccccc3)n2)cc1Cl`, for which the IC50 was 12 µM in assay [4], above 8 µM in assay [3], 0.048 µM in assay [1] and above 8 µM in assay [2].

Take `C[S+]([O-])c1ccc(-c2cnc(N)c(C(=O)Nc3ccccc3)n2)cc1` (centres undefined): the IC50 was 5.4 µM in assay [4], 6.8 µM in assay [3], 0.056 µM in assay [1] and above 8 µM in assay [2].

With `CCS(=O)(=O)c1ccc(-c2cnc(N)c(C(=O)Nc3ccccc3)n2)cc1`, the half-maximal inhibitory concentration (IC50) in assay [4] was 1.5 µM; in assay [3], 5.8 µM; in assay [1], 0.012 µM; in assay [2], above 8 µM.

For the compound `CC(C)S(=O)(=O)c1ccc(-c2cnc(N)c(C(=O)Nc3ccccc3)n2)cc1`, the IC50 in assay [4] was 1 µM; in assay [3], 5.6 µM; in assay [1] it was 0.008 µM; in assay [2], above 8 µM.

As for `CCCS(=O)(=O)c1ccc(-c2cnc(N)c(C(=O)Nc3ccccc3)n2)cc1`, the IC50 was 2 µM in assay [4], above 8 µM in assay [3], 0.014 µM in assay [1] and 5.4 µM in assay [2].

On to `CCC(C)S(=O)(=O)c1ccc(-c2cnc(N)c(C(=O)Nc3ccccc3)n2)cc1` (centres undefined), for which the IC50 was 1.6 µM in assay [4], above 8 µM in assay [3], 0.01 µM in assay [1] and 6.6 µM in assay [2].

Regarding `CC(C)(C)S(=O)(=O)c1ccc(-c2cnc(N)c(C(=O)Nc3ccccc3)n2)cc1`, the IC50 in assay [4] is 1 µM; in assay [3] it was above 8 µM; in assay [1], 0.006 µM; in assay [2], above 8 µM.

Turning to `CC(CCO)S(=O)(=O)c1ccc(-c2cnc(N)c(C(=O)Nc3ccccc3)n2)cc1` (centres undefined), the IC50 in assay [4] is 0.38 µM; in assay [3] it was 3.2 µM; in assay [1], 0.008 µM; in assay [2] it was above 8 µM.

Turning to `Nc1ncc(-c2ccc(S(=O)(=O)[C@@H]3CCOC3)cc2)nc1C(=O)Nc1ccccc1`, the IC50 amounted to 0.46 µM in assay [4], 4.4 µM in assay [3], 0.01 µM in assay [1] and 5 µM in assay [2].

Take `CS(=O)(=O)c1ccc(-c2cnc(N)c(C(=O)NC3CCCCC3)n2)cc1`: the IC50 in assay [3] is above 8 µM; in assay [1], 3.56 µM; in assay [2], above 8 µM.

In the case of `CS(=O)(=O)c1ccc(-c2cnc(N)c(-c3nc4ccccc4[nH]3)n2)cc1`, the IC50 was determined as 2.1 µM in assay [3], 0.03 µM in assay [1] and 0.38 µM in assay [2].

As to `CS(=O)(=O)c1ccc(-c2cnc(N)c(-c3nc4ccccc4o3)n2)cc1`, the results for the IC50 in assay [3], in assay [1] and in assay [2] were 1.4 µM, 0.036 µM and 0.84 µM, respectively.

`CS(=O)(=O)c1ccc(-c2cnc(N)c(-c3nc4ccccc4s3)n2)cc1`: the IC50 turned out to be 2.9 µM in assay [3], 0.022 µM in assay [1] and 0.72 µM in assay [2].

As to `CS(=O)(=O)c1ccc(-c2cnc(N)c(-c3cc4ccccc4[nH]3)n2)cc1`, the IC50 is 2.4 µM in assay [3], 0.023 µM in assay [1] and 0.12 µM in assay [2].

On to `Cn1c(=O)c2c(ncn2C)n(C)c1=O` [CAFFEINE], for which the IC50 in assay [5] was found to be 400 µM; in assay [3], 10000 µM; in assay [1], 1100 µM; in assay [2] it was 200 µM.

Regarding `O=c1cc(-c2cccc3c2Sc2ccccc2S3)oc(N2CCOCC2)c1` [KU-55933], the IC50 in assay [5] is 9.3 µM; in assay [1], above 100 µM.

In the case of `COc1cc2c(c(OC)c1OC)-c1c(cc3c(c1OC)OCO3)CC(C)C(C)C2` (centres undefined) [SCHISANDRIN B], the IC50 in assay [1] is 7.2 µM; in assay [2], 1740 µM.

Source of the values: ChEMBL document CHEMBL1765064, “Discovery of potent and selective inhibitors of ataxia telangiectasia mutated and Rad3 related (ATR) protein kinase as potential anticancer agents” (J Med Chem, 2011).
